The test system of data set [1] is Liver microsome. Briefly: Drug metabolism in human liver microsomes assessed as formation of 5-hydroxy saxagliptin at 10 uM after 30 mins by LC-MS/MS analysis in presence of 1-aminobenzotriazole. On the technique in general: Liver microsomes are a subcellular fraction often used to study metabolism.
Data set [2] in a line: Drug metabolism in human assessed as drug excretion in urine at 50 mg, po after 12 to 24 hrs by liquid scintillation counting. The data set is classed as ADME, organism-based. To be noted: in vivo. The essentials: (§1)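 Healthy males received a single 50-mg oral [14C]saxagliptin solution (91.5 µCi) after a 10-h fast. Urine collected 0–12 h, 12–24 h, then at 24-h intervals to 168 h; feces collected at 24-h intervals. Radioactivity counted by LSC: urine directly, feces as ~20% w/w homogenate combusted before counting. Result expressed as % of actual dose, based on syringe weights.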

The nature of data set [3]: Drug metabolism in human assessed as drug excretion in urine at 50 mg, po after 24 to 48 hrs by liquid scintillation counting. In kind it is ADME, organism-based. To be noted: in vivo. Summed up: as §1
Data set [4] in a line: Drug metabolism in human assessed as total drug excretion in feces at 50 mg, po up to 144 hrs by liquid scintillation counting. In kind it is ADME, organism-based. To be noted: in vivo. The essentials: as §1
Data set [5] is described as follows: Drug metabolism in human assessed as drug excretion in feces at 50 mg, po after 24 to 48 hrs by liquid scintillation counting. In kind it is ADME, organism-based. To be noted: in vivo. The essentials: as §1
The nature of data set [6]: Drug metabolism in human assessed as drug excretion in urine at 50 mg, po after 48 to 168 hrs by liquid scintillation counting. To be noted: in vivo. The data set is classed as ADME, organism-based. Summed up: as §1
Data set [7] in a line: Drug metabolism in human assessed as drug excretion in feces at 50 mg, po after 48 to 72 hrs by liquid scintillation counting. In kind it is ADME, organism-based. To be noted: in vivo. The essentials:
as §1

Data set [8] can be described thus: Drug metabolism in human assessed as drug excretion in feces at 50 mg, po up to 24 hrs by liquid scintillation counting. To be noted: in vivo. In kind it is ADME, organism-based. Summed up:
as §1

Data set [9] relates to Liver microsome. Briefly: Drug metabolism in human liver microsomes assessed as formation of 5-hydroxy saxagliptin at 1 uM after 30 mins by LC-MS/MS analysis in presence of ketoconazole and troleandomycin.
Data set [10] has as its system Liver microsome. The experiment in a line: Drug metabolism in human liver microsomes assessed as formation of 5-hydroxy saxagliptin at 10 uM after 1 hr by LC-MS/MS analysis in absence of NADPH. In kind it is ADME.
Data set [11] can be described thus: Drug metabolism in human assessed as drug excretion in feces at 50 mg, po after 72 to 96 hrs by liquid scintillation counting. To be noted: in vivo. The data set is classed as ADME, organism-based. The essentials: as §1
Data set [12] can be described thus: Drug metabolism in human assessed as drug excretion in feces at 50 mg, po after 96 to 144 hrs by liquid scintillation counting. To be noted: in vivo. In kind it is ADME, organism-based. The essentials: as §1
In data set [13] the test system is Liver microsome. Briefly: Drug metabolism in human liver microsomes assessed as formation of mono-hydroxylated metabolite at 10 uM after 1 hr by LC-MS/MS analysis in presence of NADPH. In kind it is ADME. Summed up:
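Pooled HLM at 1 mg/ml protein, incubated with 10 µM [14C]saxagliptin and 1 mM NADPH in 100 mM phosphate buffer pH 7.4 at 37°C for 60 min. Quenched with ice-cold acetonitrile; supernatant analysed by LC-MS/MS and off-line radioanalysis.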

A short description of data set [14]: Drug metabolism in human assessed as total drug excretion in urine at 50 mg, po up to 168 hrs by liquid scintillation counting. To be noted: in vivo. In kind it is ADME, organism-based. The essentials:
as §1

Data set [15] in a line: Drug metabolism in human assessed as drug excretion in urine at 50 mg, po up to 12 hrs by liquid scintillation counting. The data set is classed as ADME, organism-based. To be noted: in vivo. Summed up:
as §1

Substrate in data set [16]: N#C[C@@H]1C[C@@H]2C[C@@H]2N1C(=O)[C@@H](N)C12CC3CC(CC(O)(C3)C1)C2
The experiment in a line: Drug metabolism in assessed as human CYP3A5-mediated formation of 5-hydroxy saxagliptin Michaelis-Menten kinetic analysis. In kind it is ADME. Summed up: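 M2 formation kinetics measured in triplicate at twelve saxagliptin concentrations from 1 to 800 µM. Enzyme source was pooled HLM (0.25 mg/ml, 30 min, 37°C) or expressed CYP3A4 or CYP3A5 (10 pmol/ml, 10 min). Incubations contained 1 mM NADPH and 2 mM MgCl2 in phosphate buffer pH 7.4.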

As to `N#C[C@@H]1C[C@@H]2C[C@@H]2N1[14C](=O)[14C@@H](N)C12CC3CC(CC(O)(C3)C1)C2`, the Drug metabolism result in [1] was “metabolite_not_detected”; in data set [9] it was “metabolite_not_detected”; in data set [10] it was “metabolite_not_detected”; in [13], “metabolite_detected”. Moreover, the Drug excretion was found to be 3.26% in data set [2]; 1.9% in [3]; 22.05% in data set [4]; 8.46% in data set [5]; 1.6% in data set [6]; 2.86% in [7]. Also, the Drug excretion is 7.22% in [8]; 1.13% in data set [11]; 2.39% in [12]; 74.89% in data set [14]; 68.15% in data set [15].

B1: Cytochrome P450 3A5 (Homo sapiens) (protein)
chain: MDLIPNLAVETWLLLAVSLVLLYLYGTRTHGLFKRLGIPGPTPLPLLGNVLSYRQGLWKFDTECYKKYGKMWGTYEGQLPVLAITDPDVIRTVLVKECYSVFTNRRSLGPVGFMKSAISLAEDEEWKRIRSLLSPTFTSGKLKEMFPIIAQYGDVLVRNLRREAEKGKPVTLKDIFGAYSMDVITGTSFGVNIDSLNNPQDPFVESTKKFLKFGFLDPLFLSIILFPFLTPVFEALNVSLFPKDTINFLSKSVNRMKKSRLNDKQKHRLDFLQLMIDSQNSKETESHKALSDLELAAQSIIFIFAGYETTSSVLSFTLYELATHPDVQQKLQKEIDAVLPNKAPPTYDAVVQMEYLDMVVNETLRLFPVAIRLERTCKKDVEINGVFIPKGSMVVIPTYALHHDPKYWTEPEEFRPERFSKKKDSIDPYIYTPFGTGPRNCIGMRFALMNMKLALIRVLQNFSFKPCKETQIPLKLDTQGLLQPEKPIVLKVDSRDGTLSGE
B1: in data set [16], the Km (commonly the concentration of substrate that gives half-maximal velocity) came to 252 µM and the Vmax – broadly, the rate approached at saturating substrate – was 2.4e-05 µmol/min.

The values are drawn from ChEMBL document CHEMBL3526095, “Characterization of the in vitro and in vivo metabolism and disposition and cytochrome P450 inhibition/induction profile of saxagliptin in human” (Drug Metab Dispos, 2012).
